Calls of active or inactive are those of the source.
Key:
Staphylococcus aureus = assay: Antibacterial activity against Staphylococcus aureus ATCC 25923 after 18 hrs by agar-well diffusion method; type: functional; for IZ: test concentration or dose not given here
In short: (§1)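 Microorganisms flood-inoculated onto the surface of Mueller-Hinton agar or Sabouraud dextrose agar, then dried. 5 mm diameter wells cut into the agar with a sterile cork-borer.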

[1] = tested on: Yersinia pseudotuberculosis; assay: Antibacterial activity against Yersinia pseudotuberculosis ATCC 911 after 18 hrs by agar-well diffusion method; type: functional
In short: (§2)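 Organisms flood-inoculated onto the agar surface and dried. Five-millimetre wells were cut with a sterile cork-borer, and test substance was delivered into each well.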

Klebsiella aerogenes = assay: Antibacterial activity against Enterobacter aerogenes ATCC 13048 after 18 hrs by agar-well diffusion method; type: functional; in short: as §1; for IZ: test concentration or dose not given here
Enterococcus faecalis = assay: Antibacterial activity against Enterococcus faecalis ATCC 29212 after 18 hrs by agar-well diffusion method; type: functional; in short: as §1; for IZ: test concentration or dose not given here
Bacillus cereus = assay: Antibacterial activity against Bacillus cereus 702 after 18 hrs by agar-well diffusion method; type: functional; in short: as §1; for IZ: test concentration or dose not given here
Escherichia coli = assay: Antibacterial activity against Escherichia coli ATCC 25922 after 18 hrs by agar-well diffusion method; type: functional; in short: as §1; for IZ: test concentration or dose not given here
Pseudomonas aeruginosa = assay: Antibacterial activity against Pseudomonas aeruginosa ATCC 43288 after 18 hrs by agar-well diffusion method; type: functional; in short: as §1; for IZ: test concentration or dose not given here
Candida tropicalis = assay: Antifungal activity against Candida tropicalis ATCC 13803 after 18 hrs by agar-well diffusion method; type: functional
In short: (§3)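 Yeast flood-inoculated onto Sabouraud dextrose agar and dried. Five-millimetre wells were cut with a sterile cork-borer, and test substance was delivered into each well.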

Saccharomyces cerevisiae = assay: Antifungal activity against Saccharomyces cerevisiae RSKK 251 after 18 hrs by agar-well diffusion method; type: functional; in short: as §2
Candida albicans = assay: Antifungal activity against Candida albicans ATCC 60193 after 18 hrs by agar-well diffusion method; type: functional; in short: as §3
Aspergillus niger = assay: Antifungal activity against Aspergillus niger RSKK 4017 after 18 hrs by agar-well diffusion method; type: functional, organism-based; in short: as §1
[2] = tested on: Mycolicibacterium smegmatis; assay: Antibacterial activity against Mycobacterium smegmatis ATCC 607 after 18 hrs by agar-well diffusion method; type: functional; in short: as §1; for IZ: test concentration or dose not given here

CC1(C)S[C@@H]2[C@H](NC(=O)[C@H](N)c3ccccc3)C(=O)N2[C@H]1C(=O)O [AMPICILLIN]
15 mm: inhibition zone (IZ) (Bacillus cereus)
10 mm: inhibition zone (IZ) (Klebsiella aerogenes) | inhibition zone (IZ) (Enterococcus faecalis) | inhibition zone (IZ) (Escherichia coli)
35 mm: inhibition zone (IZ) (Staphylococcus aureus)
18 mm: inhibition zone (IZ) [1] | inhibition zone (IZ) (Pseudomonas aeruginosa)

OC(Cn1cncn1)(Cn1cncn1)c1ccc(F)cc1F [FLUCONAZOLE]
>25 mm: inhibition zone (IZ) (Saccharomyces cerevisiae)
25 mm: inhibition zone (IZ) (Candida tropicalis) | inhibition zone (IZ) (Candida albicans)

Cc1c(-n2c(Cc3ccc(Cl)cc3)nn(Cc3nnc(S)n3-c3ccc(F)cc3)c2=O)c(=O)n(-c2ccccc2)n1C
35 mm: inhibition zone (IZ) (Escherichia coli)
active: Activity (Aspergillus niger) | Activity (Candida tropicalis) | Activity (Saccharomyces cerevisiae) | Activity (Candida albicans)
30 mm: inhibition zone (IZ) (Staphylococcus aureus) | inhibition zone (IZ) [1] | inhibition zone (IZ) (Klebsiella aerogenes) | inhibition zone (IZ) [2] | inhibition zone (IZ) (Bacillus cereus)
28 mm: inhibition zone (IZ) (Enterococcus faecalis) | inhibition zone (IZ) (Pseudomonas aeruginosa)

CN[C@@H]1[C@H](O[C@H]2[C@H](O[C@H]3[C@H](O)[C@@H](O)[C@H](N=C(N)N)[C@@H](O)[C@@H]3N=C(N)N)O[C@@H](C)[C@]2(O)C=O)O[C@@H](CO)[C@H](O)[C@H]1O [STREPTOMYCIN]
35 mm: inhibition zone (IZ) [2]

Cc1c(-n2c(Cc3ccc(Cl)cc3)nn(Cc3nnc(S)n3Cc3ccccc3)c2=O)c(=O)n(-c2ccccc2)n1C
active: Activity (Aspergillus niger) | Activity (Candida tropicalis) | Activity (Saccharomyces cerevisiae) | Activity (Candida albicans)
28 mm: inhibition zone (IZ) (Enterococcus faecalis)
35 mm: inhibition zone (IZ) (Escherichia coli)
30 mm: inhibition zone (IZ) (Staphylococcus aureus) | inhibition zone (IZ) [1] | inhibition zone (IZ) (Klebsiella aerogenes) | inhibition zone (IZ) (Bacillus cereus) | inhibition zone (IZ) (Pseudomonas aeruginosa)
33 mm: inhibition zone (IZ) [2]

Cc1c(-n2c(Cc3ccc(Cl)cc3)n[nH]c2=O)c(=O)n(-c2ccccc2)n1C
active: Activity (Aspergillus niger) | Activity (Candida tropicalis) | Activity (Staphylococcus aureus) | Activity [1] | Activity (Saccharomyces cerevisiae) | Activity (Candida albicans) | Activity (Klebsiella aerogenes) | Activity (Enterococcus faecalis) | Activity [2] | Activity (Bacillus cereus) | Activity (Escherichia coli) | Activity (Pseudomonas aeruginosa)

Cc1c(-n2c(Cc3ccc(Cl)cc3)nn(CC(=O)N/N=c3/scc(-c4ccc(Cl)cc4)n3-c3ccccc3)c2=O)c(=O)n(-c2ccccc2)n1C
active: Activity (Aspergillus niger) | Activity (Candida tropicalis) | Activity (Staphylococcus aureus) | Activity (Saccharomyces cerevisiae) | Activity (Candida albicans) | Activity (Klebsiella aerogenes) | Activity (Enterococcus faecalis) | Activity (Bacillus cereus) | Activity (Pseudomonas aeruginosa)
15 mm: inhibition zone (IZ) (Escherichia coli)
12 mm: inhibition zone (IZ) [1]
10 mm: inhibition zone (IZ) [2]

Cc1c(-n2c(Cc3ccc(Cl)cc3)nn(CC(=O)NNC(=S)NCc3ccccc3)c2=O)c(=O)n(-c2ccccc2)n1C
8 mm: inhibition zone (IZ) (Enterococcus faecalis)
15 mm: inhibition zone (IZ) [2] | inhibition zone (IZ) (Escherichia coli)
active: Activity (Aspergillus niger) | Activity (Candida tropicalis) | Activity (Saccharomyces cerevisiae) | Activity (Candida albicans)
10 mm: inhibition zone (IZ) (Staphylococcus aureus) | inhibition zone (IZ) [1] | inhibition zone (IZ) (Klebsiella aerogenes) | inhibition zone (IZ) (Bacillus cereus) | inhibition zone (IZ) (Pseudomonas aeruginosa)

Cc1c(-n2c(Cc3ccc(Cl)cc3)nn(Cc3nnc(NCc4ccccc4)s3)c2=O)c(=O)n(-c2ccccc2)n1C
active: Activity (Aspergillus niger) | Activity (Candida tropicalis) | Activity (Staphylococcus aureus) | Activity (Saccharomyces cerevisiae) | Activity (Candida albicans) | Activity (Enterococcus faecalis) | Activity (Bacillus cereus)
30 mm: inhibition zone (IZ) (Pseudomonas aeruginosa)
25 mm: inhibition zone (IZ) [1] | inhibition zone (IZ) (Klebsiella aerogenes) | inhibition zone (IZ) [2] | inhibition zone (IZ) (Escherichia coli)

Cc1c(-n2c(Cc3ccc(Cl)cc3)nn(Cc3nnc(S)o3)c2=O)c(=O)n(-c2ccccc2)n1C
active: Activity (Aspergillus niger) | Activity (Candida tropicalis) | Activity (Saccharomyces cerevisiae) | Activity (Candida albicans)
38 mm: inhibition zone (IZ) [2]
30 mm: inhibition zone (IZ) (Staphylococcus aureus) | inhibition zone (IZ) [1] | inhibition zone (IZ) (Klebsiella aerogenes) | inhibition zone (IZ) (Bacillus cereus) | inhibition zone (IZ) (Pseudomonas aeruginosa)
28 mm: inhibition zone (IZ) (Enterococcus faecalis)
35 mm: inhibition zone (IZ) (Escherichia coli)

Cc1c(-n2c(Cc3ccc(Cl)cc3)nn(CC(=O)NN)c2=O)c(=O)n(-c2ccccc2)n1C
active: Activity (Aspergillus niger) | Activity (Candida tropicalis) | Activity (Staphylococcus aureus) | Activity [1] | Activity (Saccharomyces cerevisiae) | Activity (Candida albicans) | Activity (Klebsiella aerogenes) | Activity (Enterococcus faecalis) | Activity [2] | Activity (Bacillus cereus) | Activity (Escherichia coli) | Activity (Pseudomonas aeruginosa)

Cc1c(-n2c(Cc3ccc(Cl)cc3)nn(CC(=O)NNC(=S)Nc3ccccc3)c2=O)c(=O)n(-c2ccccc2)n1C
8 mm: inhibition zone (IZ) (Staphylococcus aureus) | inhibition zone (IZ) [1] | inhibition zone (IZ) (Enterococcus faecalis) | inhibition zone (IZ) (Pseudomonas aeruginosa)
10 mm: inhibition zone (IZ) [2] | inhibition zone (IZ) (Bacillus cereus) | inhibition zone (IZ) (Escherichia coli)
active: Activity (Aspergillus niger) | Activity (Candida tropicalis) | Activity (Saccharomyces cerevisiae) | Activity (Candida albicans) | Activity (Klebsiella aerogenes)

CCOC(=O)Cn1nc(Cc2ccc(Cl)cc2)n(-c2c(C)n(C)n(-c3ccccc3)c2=O)c1=O
active: Activity (Aspergillus niger) | Activity (Candida tropicalis) | Activity (Staphylococcus aureus) | Activity [1] | Activity (Saccharomyces cerevisiae) | Activity (Candida albicans) | Activity (Klebsiella aerogenes) | Activity (Enterococcus faecalis) | Activity [2] | Activity (Bacillus cereus) | Activity (Escherichia coli) | Activity (Pseudomonas aeruginosa)

Cc1c(-n2c(Cc3ccc(Cl)cc3)nn(Cc3nnc(Nc4ccccc4)s3)c2=O)c(=O)n(-c2ccccc2)n1C
35 mm: inhibition zone (IZ) (Pseudomonas aeruginosa)
active: Activity (Aspergillus niger) | Activity (Candida tropicalis) | Activity (Staphylococcus aureus) | Activity (Saccharomyces cerevisiae) | Activity (Candida albicans) | Activity (Enterococcus faecalis) | Activity (Bacillus cereus)
25 mm: inhibition zone (IZ) [1] | inhibition zone (IZ) (Klebsiella aerogenes) | inhibition zone (IZ) [2] | inhibition zone (IZ) (Escherichia coli)

Cc1c(-n2c(Cc3ccc(Cl)cc3)nn(Cc3nnc(Nc4ccc(F)cc4)s3)c2=O)c(=O)n(-c2ccccc2)n1C
active: Activity (Aspergillus niger) | Activity (Candida tropicalis) | Activity (Staphylococcus aureus) | Activity (Saccharomyces cerevisiae) | Activity (Candida albicans) | Activity (Enterococcus faecalis) | Activity (Bacillus cereus)
25 mm: inhibition zone (IZ) [1] | inhibition zone (IZ) (Klebsiella aerogenes) | inhibition zone (IZ) [2]
20 mm: inhibition zone (IZ) (Escherichia coli) | inhibition zone (IZ) (Pseudomonas aeruginosa)

Cc1c(-n2c(Cc3ccc(Cl)cc3)nn(Cc3nnc(S)n3-c3ccccc3)c2=O)c(=O)n(-c2ccccc2)n1C
34 mm: inhibition zone (IZ) [2]
30 mm: inhibition zone (IZ) [1] | inhibition zone (IZ) (Bacillus cereus) | inhibition zone (IZ) (Pseudomonas aeruginosa)
25 mm: inhibition zone (IZ) (Staphylococcus aureus) | inhibition zone (IZ) (Klebsiella aerogenes) | inhibition zone (IZ) (Escherichia coli)
active: Activity (Aspergillus niger) | Activity (Candida tropicalis) | Activity (Saccharomyces cerevisiae) | Activity (Candida albicans)
20 mm: inhibition zone (IZ) (Enterococcus faecalis)

Cc1c(-n2c(Cc3ccc(Cl)cc3)nn(CC(=O)NNC(=S)Nc3ccc(F)cc3)c2=O)c(=O)n(-c2ccccc2)n1C
active: Activity (Aspergillus niger) | Activity (Candida tropicalis) | Activity (Saccharomyces cerevisiae) | Activity (Candida albicans)
8 mm: inhibition zone (IZ) (Klebsiella aerogenes) | inhibition zone (IZ) (Enterococcus faecalis)
10 mm: inhibition zone (IZ) (Staphylococcus aureus) | inhibition zone (IZ) [1] | inhibition zone (IZ) (Bacillus cereus) | inhibition zone (IZ) (Pseudomonas aeruginosa)
15 mm: inhibition zone (IZ) [2] | inhibition zone (IZ) (Escherichia coli)

Cc1c(-n2c(Cc3ccc(Cl)cc3)nn(CC(=O)N/N=c3/scc(-c4ccc([N+](=O)[O-])cc4)n3-c3ccccc3)c2=O)c(=O)n(-c2ccccc2)n1C
active: Activity (Aspergillus niger) | Activity (Candida tropicalis) | Activity (Saccharomyces cerevisiae) | Activity (Candida albicans) | Activity (Klebsiella aerogenes)
20 mm: inhibition zone (IZ) (Bacillus cereus) | inhibition zone (IZ) (Pseudomonas aeruginosa)
25 mm: inhibition zone (IZ) [2]
18 mm: inhibition zone (IZ) (Enterococcus faecalis)
15 mm: inhibition zone (IZ) (Escherichia coli)
30 mm: inhibition zone (IZ) (Staphylococcus aureus) | inhibition zone (IZ) [1]

From ChEMBL document CHEMBL1275269, “Cyclization of some carbothioamide derivatives containing antipyrine and triazole moieties and investigation of their antimicrobial activities” (2010)
